Active and inactive are the calls of the source. No cut-off for these calls is given here.
Legend:
[1] = test system: A549; assay: Cell cycle arrest in human A549 cells assessed as accumulation at G0/G1 phase at 10 uM after 24 hrs using propidium iodide staining by flow cytometry analysis (reference value: 51 +/- 1.1%); format: functional
[2] = test system: A549; assay: Induction of apoptosis in human A549 cells assessed as reduction of Bad proteins expression at 10 uM after 6 to 36 hrs by Western blot analysis; format: functional, cell-based
In short: (§1)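 A549 cells given 10 μM for 6, 12, 24, 36 h; lysates blotted (40 μg protein, SDS-PAGE, PVDF) for caspase-3/-8/-9, PARP, survivin, Bad, Bcl-xL; ECL detection; survivin bands quantified densitometrically; three independent experiments.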

[3] = test system: Caco-2; assay: Cytotoxicity against human Caco2 cells after 48 hrs by SRB assay; conditions: Caco-2, 48 h
[4] = test system: A549; assay: Cell cycle arrest in human A549 cells assessed as accumulation at S phase at 10 uM after 36 hrs using propidium iodide staining by flow cytometry analysis (reference value: 9.6 +/- 0.9%); format: functional
[5] = test system: A549; assay: Induction of apoptosis in human A549 cells assessed as induction of ROS production at 10 uM using DCF-DA staining by flow cytometry analysis relative to control; format: functional, cell-based; conditions: TDE = time-dependent effect
In short: (§2)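 Cells pretreated 1 h with or without 1 mM Tiron, then 10 μM for 1, 3 or 5 h; intracellular ROS read by DCF-DA flow cytometry; mean ± SEM of three independent determinations versus vehicle.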

[6] = test system: A549; assay: Induction of apoptosis in human A549 cells assessed as loss of mitochondrial membrane potential at 10 to 30 uM after 12 to 24 hrs by flow cytometry analysis; format: functional, cell-based
In short: (§3)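 A549 cells treated 12 and 24 h, stained with rhodamine 123 for 30 min at 37 °C; mean fluorescence by FACScan flow cytometry; CCCP (50 μM) used as depolarising control; mean ± SEM of three independent determinations.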

[7] = test system: A549; assay: Induction of apoptosis in human A549 cells assessed as induction of ROS production at 5 mM after 12 hrs using DCF-DA staining by flow cytometry analysis relative to control; format: functional
In short: (§4)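 Intracellular ROS in A549 cells after 12 h at 1, 3, 10, 30 μM, with 5 mM H2O2 as reference, measured by flow cytometry with DCF-DA probe; fold fluorescence over vehicle control; mean ± SEM, three independent determinations.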

[8] = test system: A549; assay: Induction of apoptosis in human A549 cells assessed as DNA level at 3 to 30 uM using propidium iodide staining by flow cytometry analysis; format: functional, cell-based; conditions: TDE = time-dependent effect
In short: (§5)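 A549 cells treated at 3, 10 or 30 μM for 24, 36 or 48 h, fixed, stained with propidium iodide; hypodiploid apoptotic fraction counted by FACScan flow cytometry; mean ± SEM of three determinations versus vehicle control.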

[9] = test system: A549; assay: Induction of apoptosis in human A549 cells assessed as increase in expression of LC3-II at 10 uM by Western blot analysis; format: functional, cell-based; conditions: TDE = time-dependent effect
In short: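 A549 cells with or without 10 μM for 6, 12, 24, 36 h; LC3 detected by Western blot with ECL; LC3 II band quantified by image analysis; three independent experiments.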

[10] = test system: A549; assay: Induction of apoptosis in human A549 cells assessed as induction of ROS production at 10 uM after 5 hrs using DCF-DA staining by flow cytometry analysis in presence of Tiron; format: functional, cell-based; in short: as §2
[11] = Cytotoxicity against human HT1080 cells after 48 hrs by SRB assay; conditions: HT-1080, 48 h
[12] = test system: A549; assay: Induction of apoptosis in human A549 cells assessed as reduction of Bcl-xL expression at 10 uM after 6 to 36 hrs by Western blot analysis; format: functional, cell-based; in short: as §1
[13] = test system: A549; assay: Induction of apoptosis in human A549 cells assessed as reduction of survivin expression at 10 uM by Western blot analysis; format: functional, cell-based; conditions: TDE = time-dependent effect; in short: as §1
[14] = test system: A549; assay: Induction of apoptosis in human A549 cells assessed as induction of cleaved PARP protein expression at 10 uM after 26 to 36 hrs by Western blot analysis; format: functional, cell-based; conditions: in the assay text read “24 to 36 hrs” for “26 to 36 hrs”; in short: as §1
[15] = test system: A549; assay: Cell cycle arrest in human A549 cells assessed as accumulation at S phase at 10 uM after 48 hrs using propidium iodide staining by flow cytometry analysis (reference value: 9.5 +/- 0.7%); format: functional
[16] = test system: A549; assay: Induction of apoptosis in human A549 cells assessed as induction of ROS production after 12 hrs using DCF-DA staining by flow cytometry analysis; format: functional, cell-based; in short: as §4
[17] = test system: A549; assay: Induction of apoptosis in human A549 cells assessed as induction of ROS production at 30 uM after 12 hrs using DCF-DA staining by flow cytometry analysis relative to control; format: functional; in short: as §4
[18] = Cytotoxicity against human HuH7 cells after 48 hrs by SRB assay; conditions: Huh-7, 48 h
[19] = test system: A549; assay: Cell cycle arrest in human A549 cells assessed as accumulation at G2/M phase at 10 uM after 36 hrs using propidium iodide staining by flow cytometry analysis (reference value: 35.8 +/- 1.8%); format: functional
[20] = test system: A549; assay: Induction of apoptosis in human A549 cells assessed as proteolytic cleavage of inactive procaspase-8, 9, and 3 into active caspase-8, 9, and 3 at 10 uM by Western blot analysis; format: functional, cell-based; conditions: TDE = time-dependent effect; in short: as §1
[21] = test system: A549; assay: Induction of apoptosis in human A549 cells assessed as induction of ROS production at 1 uM after 12 hrs using DCF-DA staining by flow cytometry analysis relative to control; format: functional; in short: as §4
[22] = test system: A549; assay: Cell cycle arrest in human A549 cells assessed as accumulation at sub-G1 phase at 10 uM after 24 hrs using propidium iodide staining by flow cytometry analysis (reference value: 2 +/- 0.3%); format: functional
[23] = test system: A549; assay: Cell cycle arrest in human A549 cells assessed as accumulation at sub-G1 phase at 10 uM after 48 hrs using propidium iodide staining by flow cytometry analysis (reference value: 1.5 +/- 0.1%); format: functional
[24] = test system: A549; assay: Cytotoxicity against human A549 cells after 48 hrs by MTT assay; format: functional, cell-based
In short: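 Viability of A549 cells measured by mitochondrial MTT reduction after 24 and 48 h incubation with indicated concentrations; IC50 at 48 h; mean ± SEM of three determinations, each in triplicate.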

[25] = test system: A549; assay: Induction of apoptosis in human A549 cells assessed as induction of ROS production at 10 uM after 12 hrs using DCF-DA staining by flow cytometry analysis relative to control; format: functional; in short: as §4
[26] = test system: A549; assay: Induction of apoptosis in human A549 cells assessed as DNA level after 24 to 48 hrs using propidium iodide staining by flow cytometry analysis; format: functional, cell-based; in short: as §5
[27] = Cytotoxicity against human Hep3B cells after 48 hrs by SRB assay
[28] = test system: A549; assay: Induction of apoptosis in human A549 cells assessed as downregulation of cyclin D1, cyclin E, Cdk 2, and Cdk 4 protein levels after 24 hrs by Western blot analysis; format: functional, cell-based
In short: (§6)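 A549 lysates after 10 μM for 6, 12, 24, 36 h, or 1, 3, 10 μM for 24 h; 40 μg protein on 8–12% SDS gels, PVDF transfer, primary antibodies 1 h at room temperature, ECL detection; three independent experiments.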

[29] = test system: A549; assay: Cell cycle arrest in human A549 cells assessed as accumulation at G2/M phase at 10 uM after 48 hrs using propidium iodide staining by flow cytometry analysis (reference value: 31.9 +/- 1.4%); format: functional
[30] = test system: A549; assay: Induction of apoptosis in human A549 cells assessed as induction of ROS production at 3 uM after 12 hrs using DCF-DA staining by flow cytometry analysis relative to control; format: functional; in short: as §4
[31] = test system: A549; assay: Cytotoxicity against human A549 cells after 48 hrs by SRB assay; format: functional, cell-based
In short: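 A549 cells exposed to a range of concentrations for 48 h, fixed and stained with sulforhodamine B to measure cell number; IC50 from three independent determinations, mean ± SEM.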

[32] = test system: A549; assay: Induction of apoptosis in human A549 cells assessed as hypodiploid DNA content at 10 to 20 uM after 48 hrs by flow cytometry analysis in presence of Z-VAD-fmk; format: functional, cell-based
In short: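 Cells preincubated 2 h with or without 50 μM Z-VAD-fmk, then exposed to indicated concentrations for 48 h; hypodiploid DNA content read by flow cytometry; mean ± SEM of three independent determinations.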

[33] = test system: SW1353; assay: Cytotoxicity against human SW1353 cells after 48 hrs by SRB assay; conditions: SW1353, 48 h
[34] = test system: A549; assay: Induction of apoptosis in human A549 cells assessed as loss of mitochondrial membrane potential at 50 uM after 12 to 24 hrs by flow cytometry analysis; format: functional, cell-based; in short: as §3
[35] = test system: A549; assay: Cell cycle arrest in human A549 cells assessed as accumulation at S phase at 10 uM after 24 hrs using propidium iodide staining by flow cytometry analysis (reference value: 12 +/- 1.4%); format: functional
[36] = test system: A549; assay: Induction of apoptosis in human A549 cells assessed as downregulation of cyclin D1, cyclin E, Cdk 2, and Cdk 4 protein levels at 10 uM after 6 to 36 hrs by Western blot analysis; format: functional, cell-based; in short: as §6
[37] = test system: A549; assay: Cell cycle arrest in human A549 cells assessed as accumulation at sub-G1 phase at 10 uM after 36 hrs using propidium iodide staining by flow cytometry analysis (reference value: 1.7 +/- 0.4%); format: functional
[38] = test system: A549; assay: Cell cycle arrest in human A549 cells assessed as accumulation at G2/M phase at 10 uM after 24 hrs using propidium iodide staining by flow cytometry analysis (reference value: 35.2 +/- 2.3%); format: functional
[39] = test system: A549; assay: Cell cycle arrest in human A549 cells assessed as accumulation at G0/G1 phase at 10 uM after 48 hrs using propidium iodide staining by flow cytometry analysis (reference value: 57.3 +/- 0.9%); format: functional
[40] = test system: A549; assay: Cell cycle arrest in human A549 cells assessed as accumulation at G0/G1 phase at 10 uM after 36 hrs using propidium iodide staining by flow cytometry analysis (reference value: 53.1 +/- 1.2%); format: functional

In the case of `CC1CC(=O)c2c(cc3c(-c4c(O)cc(O)c5c(O)c6c(cc45)OC(C)CC6=O)c(O)cc(O)c3c2O)O1` (configuration not stated) [CEPHALOCHROMIN], the Activity [1] is reported as 59.6%, the Activity [2] is reported as “inactive” and the IC50 [3] is reported as 12.4 µM. For the same molecule, the Activity [4] was 4.2%, the Activity [5] was “tde” and the Activity [6] was “Active”. For the same molecule, the “fold change (FC)” value [7] was 7.2, the Activity [8] was “tde” and the Activity [9] was “tde”. For the same molecule, the Activity [10] was “inactive”, the IC50 [11] was 4.98 µM and the Activity [12] was “Active”. The Activity [13] was “tde”, the Activity [14] was “Active” and the Activity [15] was 4.4%. The Activity [16] was “Dose-dependent effect”, the “fold change (FC)” value [17] was 4.65 and the IC50 [18] was 4.64 µM. For the same molecule, the Activity [19] was 32.3%, the Activity [20] was “tde” and the “fold change (FC)” value [21] was 1.24. For the same molecule, the Activity [22] was 3.8%, the Activity [23] was 15.5% and the Activity [24] was “Dose-dependent effect”. For the same molecule, the IC50 ([24]; A549, 48 h) was 5.22 µM, the “fold change (FC)” value [25] was 2.87 and the Activity [26] was “Dose-dependent effect”. The IC50 [27] was 14.3 µM, the Activity [28] was “Dose-dependent effect” and the Activity [29] was 27.9%. The “fold change (FC)” value [30] was 1.89, the Activity [31] was “Dose-dependent effect” and the IC50 ([31]; A549, 48 h) was 2.72 µM. For the same molecule, the Activity [32] was “inactive”, the IC50 [33] was 3.54 µM and the Activity [34] was “Active”. The Activity [35] was 3.9%, the Activity [36] was “Active” and the Activity [37] was 9.8%. For the same molecule, the Activity [38] was 32.7%, the Activity [39] was 52.1% and the Activity [40] was 53.7%.
